The text below walks through data of ChEMBL document CHEMBL2146434, “Synthesis and biological evaluation of new amino acid and dipeptide derivatives of neocryptolepine as anticancer agents” (J Med Chem, 2012).

Each structure is given as a SMILES string. Where a name gives a salt, the structure may show the parent alone.

For the first data set, the system named is KB. The experiment in a line: Cytotoxicity against human KB cells after 72 hrs by SRB assay. The format is functional, cell-based.
Details: not given
For orientation: In SRB staining, fixed cells bind dye roughly in proportion to their protein.
In the case of `Cc1c2c3cc(NC(=O)[C@@H]4CCCN4C(=O)[C@@H]4CCCN4)ccc3nc-2n(C)c2ccccc12.Cl.Cl`, half-maximal inhibition (IC50) was put at 560 nM.

For `Cc1c2ccccc2nc2c1c1cc(NC(=O)[C@@H](N)Cc3cnc[nH]3)ccc1n2C`, it took 5960 nM to reach half-maximal inhibition (IC50).

On to `COc1cccc2c1C(=O)c1c(O)c3c(c(O)c1C2=O)C[C@@](O)(C(=O)CO)C[C@@H]3O[C@H]1C[C@H](N)[C@H](O)[C@H](C)O1` [DOXORUBICIN HYDROCHLORIDE], for which 840 nM corresponded to half-maximal inhibition (IC50).

The next data set concerns MCF7. Nature of the data set: Cytotoxicity against human MCF7 cells after 72 hrs by SRB assay. As to conditions: MCF7, 72 h. The format is functional, cell-based. In a few lines: (§1)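 IC50 is the compound concentration giving 50% inhibition of cell proliferation. It was determined on normal mouse BALB/3T3 fibroblasts and on human A549, MCF-7 and LoVo cancer lines, with doxorubicin hydrochloride and DiMIQ as reference compounds.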
As for `Cc1c2c3cc(NC(=O)[C@@H]4CCCN4C(=O)[C@@H]4CCCN4)ccc3nc-2n(C)c2ccccc12.Cl.Cl`, the IC50 (in general, the concentration that gives 50% inhibition) was found to be 960 nM.

`COc1cccc2c1C(=O)c1c(O)c3c(c(O)c1C2=O)C[C@@](O)(C(=O)CO)C[C@@H]3O[C@H]1C[C@H](N)[C@H](O)[C@H](C)O1` [DOXORUBICIN HYDROCHLORIDE]: the 50% inhibitory concentration (IC50) was found to be 440 nM.

In the next data set the test system is A549. Nature of the data set: Cytotoxicity against human A549 cells after 72 hrs by SRB assay. As to conditions: A549, 72 h. The format is functional, cell-based. A digest of the protocol: as §1
For `Cc1c2c3cc(NC(=O)[C@@H]4CCCN4C(=O)[C@@H]4CCCN4)ccc3nc-2n(C)c2ccccc12.Cl.Cl`, the half-maximal inhibitory concentration (IC50) amounted to 540 nM.

Test system in a further data set: not listed separately
Nature of the data set: Solubility of the compound in water. As to conditions: buffer. The format is physicochemical.
For the compound `Cc1c2c3cc(NC(=O)[C@@H]4CCCN4C(=O)[C@@H]4CCCN4)ccc3nc-2n(C)c2ccccc12.Cl.Cl`, the solubility result was “soluble”.

In a further data set the test system is LoVo. Nature of the data set: Cytotoxicity against human LoVo cells after 72 hrs by SRB assay. The format is functional, cell-based.
Details: not given
A digest of the protocol:
as §1
In turn, `Cc1c2c3cc(NC(=O)[C@@H]4CCCN4C(=O)[C@@H]4CCCN4)ccc3nc-2n(C)c2ccccc12.Cl.Cl` displayed an IC50 of 360 nM.

As to `COc1cccc2c1C(=O)c1c(O)c3c(c(O)c1C2=O)C[C@@](O)(C(=O)CO)C[C@@H]3O[C@H]1C[C@H](N)[C@H](O)[C@H](C)O1` [DOXORUBICIN HYDROCHLORIDE], the IC50 amounted to 110 nM.

Test system in the next data set: not listed separately
Nature of the data set: Ratio of IC50 for compound to ratio of IC50 for DiMIQ for BALB mouse 3T3 cells. It counts as cell-based. To be noted: read-out: Ratio IC50.
Consider `Cc1c2c3cc(NC(=O)[C@@H]4CCCN4C(=O)[C@@H]4CCCN4)ccc3nc-2n(C)c2ccccc12.Cl.Cl`, for which the selectivity ratio was 5.
